For three molecules, Activity results are on record in ChEMBL document CHEMBL1138555, “N-acylated and N,N'-diacylated imidazolidine-2-thione derivatives and N,N'-diacylated tetrahydropyrimidine-2(1H)-thione analogues: synthesis and antiproliferative activity” (Eur J Med Chem, 2009).

SMILES strings stand for the structures. Active and inactive are the calls of the source. The calls are words filed in the database; no cut-off is given here.

This assay has as its system Human immunodeficiency virus 1. Briefly: Antiviral activity against HIV1 in human MT4 cells assessed as prevention of virus-induced cytopathogenicity. The format is functional, organism-based. The gist of the method:
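MT-4 cells, 1 × 10⁴ per well, with serial compound dilutions from a 100 mM DMSO stock. Infected with HIV-1 at 100 CCID50. Four-day incubation at 37 °C, then viable cells measured by MTT. Read-out is inhibition of virus-induced cytopathogenicity, assessed at non-cytotoxic concentrations.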
(In general: Protection from cytopathic effect is a common read-out in antiviral testing.)

With `N#CC(C#N)=CN1CCNC1=S`, the outcome was inactive.

For `N#C/C(=C\N1CCNC1=S)C(=O)Nc1ccc(Cl)cc1`, the outcome was inactive.

Turning to `O=C(C(=CN1CCNC1=S)C(=O)c1ccccc1)c1ccccc1`, the result was inactive.
